# According to paper PMC4031611 (Nature chemistry, 2014):
# Peptide text beside a SMILES is read from it. * marks the point of attachment. Cbz = O=C(OCc1ccccc1)*; CH2F = FC*
# Tests used:
# [1] = target: T1, recombinant human caspase-3 (Homo sapiens, UniProt P42574); assay: Caspase-3-mediated macrocyclization in vitro, HPLC assay; type: biochemical; details: probe 25 μM, caspase-3 4.9 × 10^−3 U/ml, 37 °C
# T1 sequence (P42574 29-175 limits assumed): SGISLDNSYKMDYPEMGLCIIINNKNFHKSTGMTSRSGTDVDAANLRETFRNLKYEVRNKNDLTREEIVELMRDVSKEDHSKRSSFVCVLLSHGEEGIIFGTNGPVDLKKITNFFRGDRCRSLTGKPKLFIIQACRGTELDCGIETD
# T1 sequence (P42574 176-277 limits assumed): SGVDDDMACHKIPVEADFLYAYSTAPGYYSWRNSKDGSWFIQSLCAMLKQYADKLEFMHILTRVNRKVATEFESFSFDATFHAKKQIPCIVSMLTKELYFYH
# [2] = system: STS-induced apoptotic HeLa cells; assay: Flow cytometry of STS-induced apoptotic HeLa cells labelled with probe; type: cell-based, human
# Procedure, shortened: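 HeLa cells made apoptotic with staurosporine, or left viable, then incubated with probe (2 μM), with or without Z-VAD-fmk pretreatment (50 μM). Co-stained with a fluorescent caspase inhibitor (FLICA) as the apoptosis marker. Flow cytometry gated into four quadrants by FLICA and Cy5.5 positivity; Cy5.5 fluorescence compared between apoptotic and viable cells.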
# [3] = system: STS-induced apoptotic HeLa cells; assay: Epifluorescence microscopy of STS-treated HeLa cells; type: cell-based, human; details: for cell labeling efficiency: then C-SNAF 2 µM 24 h, HeLa
# DOX-treated HeLa cells = assay: Epifluorescence microscopy of DOX-treated HeLa cells; type: cell-based, human; details: for cell labeling efficiency: 24 h, HeLa
# [4] = system: lysate of apoptotic HeLa cells; assay: HPLC analysis of C-SNAF reaction in apoptotic cell lysate; type: cell-based, human; details: C-SNAF 5 μM, overnight, 37 °C
# [5] = system: lysate of apoptotic MDA-MB-231 cells; assay: as above; type: cell-based, human; details: C-SNAF 5 μM, overnight, 37 °C
# [6] = Blood circulation and biodistribution in healthy nude mice; type: in vivo, mouse; details: 5 nmol i.v.
# [7] = Stability in mouse serum by HPLC; type: in vitro ADME
# [8] = system: subcutaneous HeLa tumors in female nude mice; assay: In vivo fluorescence imaging of DOX-induced tumor apoptosis; set-up: species or system mouse
# Procedure, shortened: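 HeLa s.c. xenografts in female nu/nu mice given DOX 8 mg/kg or saline i.v. every 4 days, three times. Two days after the last dose, probe (5 nmol in saline) given i.v. and imaging started immediately: hyperspectral imager, 635±25 nm excitation, 675 nm long-pass emission, 670–900 nm collected. Cy5.5 unmixed from autofluorescence; tumor ROI intensity expressed as percent difference from saline group. Same animals also imaged after a single DOX dose.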
# HeLa tumor lysates = assay: HPLC analysis of C-SNAF reaction in tumor lysates; type: in vivo, mouse; details: C-SNAF 5 μM, 24 h incubation with tumor lysate, 675 nm
# [9] = system: caspase-3/7 activity in HeLa tumor lysates; assay: Caspase-Glo 3/7 assay in tumor lysates; type: in vivo, mouse; details: 3X DOX 8 mg/kg i.v., Caspase-Glo 3/7, n = 4
# HeLa tumor xenograft = assay: Chemotherapy mouse model, tumor size; type: in vivo
# Procedure, shortened: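 Female nu/nu mice, 6 weeks old, given 2 million HeLa cells s.c. in the shoulders in 50% Matrigel/supplemented DMEM. Tumors grown to 0.7–0.9 cm on one aspect (about 10–15 days), then given DOX 8 mg/kg or saline i.v. every 4 days, three times. Body weight and caliper width/length recorded every other day; volume = (length × width²)/2.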
structure (smiles),measurement,setting,value
CCSSC[C@@H](NC(=O)[C@H](CC(=O)O)NC(=O)[C@@H](NC(=O)[C@H](CCC(=O)O)NC(=O)[C@H](CC(=O)O)NC(C)=O)C(C)C)C(=O)N[C@@H](CCCCNC(=O)CCCCCN1C(=CC=CC=CC2=[N+](CC)c3ccc4c(S(=O)(=O)[O-])cc(S(=O)(=O)O)cc4c3C2(C)C)C(C)(C)c2c1ccc1c(S(=O)(=O)O)cc(S(=O)(=O)O)cc21)C(=O)Nc1ccc2nc(C3=N[C@@H](C(=O)NCCCOc4ccc5nc(C#N)ccc5c4)CS3)sc2c1 [C-SNAF],conversion to C-SNAF-cycl after 6 h,[1],nearly completely converted to C-SNAF-cycl
same,uptake in untreated viable HeLa cells,"[2]; probe 2 μM, 24 h, Cy5.5 fluorescence",low uptake
same,increase in Cy5.5 fluorescence of FLICA-positive apoptotic cells relative to viable cells,"[2]; probe 2 μM, 24 h, STS 2 μM 4 h, HeLa",~13 fold
same,cell labeling efficiency,[3]; STS 0.5 μM 4 h,23%
same,cell labeling efficiency,[3]; STS 2 μM 4 h,90%
same,enhancement in cell labeling efficiency,[3]; STS 0.5 to 2 μM,approximately 4 fold
same,"labeling of apoptotic cells (fluorescence microscopy, words)","[3]; probe 2 µM, 24 h, STS-treated HeLa cells",Efficient labeling
same,cell labeling efficiency,DOX-treated HeLa cells; DOX 1 μM co-incubated with C-SNAF 2 µM,9%
same,cell labeling efficiency,DOX-treated HeLa cells; DOX 5 μM co-incubated with C-SNAF 2 µM,92%
same,enhancement in cell labeling efficiency,DOX-treated HeLa cells; DOX 1 to 5 μM,approximately 10 fold
same,conversion of C-SNAF to C-SNAF-cycl,[4],more than 90%
same,conversion of C-SNAF to C-SNAF-cycl,[5],more than 90%
same,time of nearly complete elimination from the body,[6],≤ 12 h
same,blood half-life,"[6]; Cy5.5 fluorescence of blood, n = 5",1.0 ± 0.45 h
same,half-life,[7],> 6 h
same,"increase in tumor fluorescence signal, DOX-treated compared to saline-treated mice","[8]; 5 nmol i.v., 3X DOX 8 mg/kg, by 4 h, n = 5",1.6 fold
same,time of maximum tumor fluorescence after administration,"[8]; 5 nmol i.v., n = 5",1 h
same,tumor fluorescence relative to saline-treated mice,"[8]; after single dose of DOX (1X DOX), 2 h after C-SNAF, n = 4",moderate increase in tumor fluorescence
same,tumor fluorescence relative to saline and 1X DOX,"[8]; after third round of DOX, same animals, n = 4",significant fluorescence enhancement
same,amount of C-SNAF-cycl in DOX-treated relative to saline-treated tumor lysates (HPLC),HeLa tumor lysates,significantly greater amount of C-SNAF-cycl
"COc1cccc2c1C(=O)c1c(O)c3c(c(O)c1C2=O)C[C@@](O)(C(=O)CO)C[C@@H]3O[C@H]1C[C@H](N)[C@H](O)[C@H](C)O1 [DOX, doxorubicin]","increase in caspase-3/7 activity, DOX-treated relative to saline-treated tumors",[9],1.9 fold
same,tumor size change,HeLa tumor xenograft; following 1X DOX 8 mg/kg i.v.,no significant size difference
same,tumor size change,HeLa tumor xenograft; following the third round of DOX 8 mg/kg i.v.,significant size reduction
"COC(=O)C[C@H](NC(=O)[C@H](C)NC(=O)[C@@H](NC(=O)OCc1ccccc1)C(C)C)C(=O)CF [Z-VAD-fmk, reference compound] (Cbz-Val-Ala-Asp(OMe)-CH2F)",effect of caspase inhibitor on labeling by C-SNAF,"[2]; Z-VAD-fmk 50 μM, 30 min before C-SNAF 2 μM, STS-treated HeLa",abrogated
